Reference: ChEMBL document CHEMBL2380254, “Optimization of tocotrienols as antiproliferative and antimigratory leads” (Eur J Med Chem, 2013)

Tests used:
[1] = tested on: T47D; experiment: Growth inhibition of human T47D cells assessed as cell growth at 10 uM after 48 hrs by sulforhodamine B assay; assay type: functional; conditions: read-out: Activity
Procedure, shortened: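 Single-dose NCI-60 test at 10 µM. Cells were grown in RPMI 1640 with 5% FBS and 2 mM L-glutamine, preincubated 24 h, with T0 plates TCA-fixed. Exposure was 48 h at 37 °C, 5% CO2. Cells were fixed with cold TCA (final 10%, 4 °C, 60 min), stained with SRB and read at 515 nm. Percent growth was taken relative to T0 and untreated control; negative values denote cell kill.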

[2] = tested on: BT-549; experiment: Growth inhibition of human BT549 cells after 48 hrs by sulforhodamine B assay; assay type: functional; conditions: BT-549, 48 h
Procedure, shortened: (§1)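 NCI-60 screen: cells in RPMI 1640 with 5% FBS and 2 mM glutamine, 5000–40,000 cells/well, preincubated 24 h. Five concentrations (10-fold dilutions; 100 to 0.001 µM) applied for 48 h at 37 °C. TCA fixation, SRB stain, absorbance at 515 nm. Time-zero plates included; GI50 where 100×(T−T0)/(C−T0)=50.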

[3] = tested on: OVCAR-8; experiment: Growth inhibition of human OVCAR8 cells after 48 hrs by sulforhodamine B assay; assay type: functional; conditions: OVCAR-8, 48 h
Procedure, shortened: (§2)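 NCI-60 panel cells grown in RPMI 1640 with 5% FBS and 2 mM L-glutamine, seeded at 5000–40,000 cells/well and preincubated 24 h. Five 10-fold dilutions (0.001–100 µM) from DMSO stocks were added for 48 h at 37 °C. Adherent cells were fixed with cold TCA (10% final) for 60 min at 4 °C, stained with 0.4% SRB, and read at 515 nm. GI50 was set where 100×(T−T0)/(C−T0)=50.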

[4] = tested on: SN12C; experiment: Growth inhibition of human SN12C cells after 48 hrs by sulforhodamine B assay; assay type: functional
Procedure, shortened: (§3)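 NCI-60 five-dose screen. Cells were grown in RPMI 1640 with 5% FBS and 2 mM L-glutamine, plated at 5000–40,000 cells/well and incubated 24 h before dosing, with T0 plates TCA-fixed. DMSO stocks were diluted to doses of […] and exposed 48 h at 37 °C, 5% CO2. Cells were fixed with cold TCA (final 10%, 60 min, 4 °C), stained with 0.4% SRB in 1% acetic acid for 10 min, solubilized in 10 mM trizma base and read at 515 nm. GI50 is where 100×(T−T0)/(C−T0)=50.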

[5] = tested on: OVCAR-5; experiment: Growth inhibition of human OVCAR5 cells assessed as cell growth at 10 uM after 48 hrs by sulforhodamine B assay; assay type: functional; conditions: OVCAR-5, 48 h, read-out: Activity
Procedure, shortened: (§4)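 Single-dose NCI-60 screen: adherent cells in RPMI 1640 with 5% FBS were exposed to 10 µM for 48 h at 37 °C after a 24 h preincubation. They were fixed in situ with cold TCA (10% final), stained with 0.4% SRB in 1% acetic acid, solubilized in 10 mM Tris base, and read at 515 nm. Percent growth was taken relative to time-zero and control plates.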

[6] = tested on: MCF7; experiment: Growth inhibition of human MCF7 cells assessed as cell growth at 10 uM after 48 hrs by sulforhodamine B assay; assay type: functional; conditions: MCF7, 48 h, read-out: Activity; procedure, shortened: as §4
[7] = tested on: SK-OV-3; experiment: Growth inhibition of human SKOV3 cells after 48 hrs by sulforhodamine B assay; assay type: functional; conditions: SK-OV-3, 48 h; procedure, shortened: as §3
[8] = Growth inhibition of human Hs 578T cells after 48 hrs by sulforhodamine B assay; assay type: functional; procedure, shortened: as §1
[9] = tested on: NCI-H226; experiment: Growth inhibition of human NCI-H226 cells after 48 hrs by sulforhodamine B assay; assay type: functional; conditions: NCI-H226, 48 h; procedure, shortened: as §2
[10] = tested on: MOLT-4; experiment: Growth inhibition of human MOLT4 cells after 48 hrs by sulforhodamine B assay; assay type: functional; conditions: MOLT-4, 48 h
Procedure, shortened: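 NCI-60 suspension lines in RPMI 1640 with 5% FBS and 2 mM L-glutamine, preincubated 24 h. A five-concentration 10-fold series (0.001–100 µM) was given for 48 h at 37 °C. Settled cells were fixed with 80% TCA (16% final), stained with SRB, and read at 515 nm. GI50 was taken where 100×(T−T0)/(C−T0)=50, with T0 plates fixed at drug addition.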

[11] = tested on: U-251; experiment: Growth inhibition of human U251 cells after 48 hrs by sulforhodamine B assay; assay type: functional; conditions: U-251, 48 h; procedure, shortened: as §3
[12] = tested on: SK-MEL-28; experiment: Growth inhibition of human SK-MEL-28 cells assessed as cell growth at 10 uM after 48 hrs by sulforhodamine B assay; assay type: functional; conditions: SK-MEL-28, 48 h, read-out: Activity; procedure, shortened: as §4
[13] = Antiproliferative activity against mouse +SA cells by MTT assay; assay type: functional, cell-based; conditions: +SA cell
Procedure, shortened: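 Mouse +SA mammary epithelial cells in serum-free DMEM/F12 with BSA, transferrin, insulin and EGF. Compounds from DMSO stock conjugated to BSA (overnight, 37 °C); 0–40 µM, final DMSO <0.1%. MTT 0.42 mg/mL for 4 h at 37 °C, isopropanol solubilization, OD 570 nm. Cell number from a standard curve; IC50 by non-linear regression.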

[14] = Growth inhibition of human EKVX cells assessed as cell growth at 10 uM after 48 hrs by sulforhodamine B assay; assay type: functional; conditions: read-out: Activity
Procedure, shortened: (§5)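 NCI-60 single-dose screen at 10 µM: cells in RPMI 1640 with 5% FBS, preincubated 24 h, then exposed 48 h at 37 °C. TCA fixation (16% final for suspension cells), SRB staining, absorbance 515 nm. Percent growth relative to time-zero and untreated control plates; negative values indicate cell kill.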

[15] = tested on: MDA-MB-435; experiment: Growth inhibition of human MDA-MB-435 cells after 48 hrs by sulforhodamine B assay; assay type: functional; conditions: MDA-MB-435, 48 h; procedure, shortened: as §2
[16] = tested on: OVCAR-3; experiment: Growth inhibition of human OVCAR3 cells assessed as cell growth at 10 uM after 48 hrs by sulforhodamine B assay; assay type: functional; conditions: OVCAR-3, 48 h, read-out: Activity; procedure, shortened: as §4
[17] = tested on: PC-3; experiment: Growth inhibition of human PC3 cells after 48 hrs by sulforhodamine B assay; assay type: functional; conditions: PC-3, 48 h; procedure, shortened: as §2
[18] = tested on: NCI-H460; experiment: Growth inhibition of human NCI-H460 cells after 48 hrs by sulforhodamine B assay; assay type: functional; conditions: NCI-H460, 48 h; procedure, shortened: as §2
[19] = tested on: NCI-H322M; experiment: Growth inhibition of human NCI-H322M cells assessed as cell growth at 10 uM after 48 hrs by sulforhodamine B assay; assay type: functional; conditions: read-out: Activity; procedure, shortened: as §4
[20] = tested on: UO-31; experiment: Growth inhibition of human UO31 cells after 48 hrs by sulforhodamine B assay; assay type: functional; conditions: UO-31, 48 h; procedure, shortened: as §3
[21] = tested on: ACHN; experiment: Growth inhibition of human ACHN cells assessed as cell growth at 10 uM after 48 hrs by sulforhodamine B assay; assay type: functional; conditions: read-out: Activity; procedure, shortened: as §5
[22] = Growth inhibition of human NCI-ADR-RES cells after 48 hrs by sulforhodamine B assay; assay type: functional; procedure, shortened: as §2
[23] = tested on: IGROV-1; experiment: Growth inhibition of human IGROV1 cells assessed as cell growth at 10 uM after 48 hrs by sulforhodamine B assay; assay type: functional; conditions: IGROV-1, 48 h, read-out: Activity; procedure, shortened: as §5
[24] = tested on: DU-145; experiment: Growth inhibition of human DU145 cells assessed as cell growth at 10 uM after 48 hrs by sulforhodamine B assay; assay type: functional; conditions: DU-145, 48 h, read-out: Activity; procedure, shortened: as §5

Compound | growth at 10 µM [1] [%] | GI50 [2] [µM] | GI50 [3] [µM] | GI50 [4] [µM] | growth at 10 µM [5] [%] | growth at 10 µM [6] [%] | GI50 [7] [µM] | GI50 [8] [µM] | GI50 [9] [µM] | GI50 [10] [µM] | GI50 [11] [µM] | growth at 10 µM [12] [%] | IC50 [13] [µM] | GI50 [15] [µM] | growth at 10 µM [16] [%] | GI50 [17] [µM] | GI50 [18] [µM] | growth at 10 µM [19] [%] | GI50 [20] [µM] | growth at 10 µM [21] [%] | also measured
CC(C)=CCC/C(C)=C/CC/C(C)=C/CC[C@]1(C)CCc2c3c(cc(C)c2O1)OCN(CCCO)C3 | -22.1 | 2 | 1.95 | 1.67 | 40.4 | -94.2 | 1.98 | 2.03 | 2.31 | 1.92 | 1.72 | -50.7 | 1.8 | 1.65 | -38.4 | 1.63 | 1.93 | -62.1 | 1.47 | 42.5 | growth at 10 µM [14]: 82.7%; GI50 [22]: 1.96 µM; growth at 10 µM [23]: -6.58%; growth at 10 µM [24]: -13.6%
CC(C)=CCC/C(C)=C/CC/C(C)=C/CC[C@]1(C)CCc2c3c(cc(C)c2O1)OCN(C1CCN(Cc2ccccc2)CC1)C3 | 89.3 | 1.89 | 1.4 | 1.46 | 79 | -36 | 1.93 | 1.51 | 2.21 | 0.237 | 1.51 | 60 | 0.8 | 1.2 | -47.9 | 0.581 | 0.618 | 19 | 1.51 | 83.2 | growth at 10 µM [14]: 78%; GI50 [22]: 2.56 µM; growth at 10 µM [23]: -48.5%; growth at 10 µM [24]: 65.3%
CC(C)=CCC/C(C)=C/CC/C(C)=C/CC[C@]1(C)CCc2c3c(cc(C)c2O1)OCN(CCCCCCCCO)C3 | -67 | 5.69 | 4.46 | 1.54 | -70.8 | -93.3 | 2.24 | 0.938 | 5.17 | 0.996 | 0.544 | -89.2 | 0.79 | 1.16 | -85.4 | 1.51 | 0.71 | -76.3 | 3.46 | -97.6 | growth at 10 µM [14]: -53.4%; GI50 [22]: 3.37 µM; growth at 10 µM [23]: -79.9%; growth at 10 µM [24]: -57.7%
CC(C)=CCC/C(C)=C/CC/C(C)=C/CC[C@]1(C)CCc2c3c(c(C)c(C)c2O1)OCN(CCCCCO)C3 | 94.4 | 7.34 | 6.39 | 5.56 | 94.4 | 24.3 | 6.85 | 7.26 | 6.19 | 5.87 | 5.71 | 99.7 | 1.7 | 5.8 | 65.2 | 5.71 | 5.18 | 91 | 4.64 | 101 | growth at 10 µM [14]: 90.6%; GI50 [22]: 5.89 µM; growth at 10 µM [23]: 63.7%; growth at 10 µM [24]: 99.6%
CC(C)=CCC/C(C)=C/CC/C(C)=C/CC[C@]1(C)CCc2c3c(cc(C)c2O1)OCN(CCCCCCO)C3 | -51.6 | 6.15 | 4.45 | 2.06 | 33.4 | -90.4 | 2.62 | 0.814 | 5.27 | 0.835 | 0.536 | -49.6 | 1.3 | 0.967 | -61.6 | 1.24 | 0.692 | -61 | 1.52 | -39.7 | GI50 [22]: 1.13 µM; growth at 10 µM [23]: -73.7%; growth at 10 µM [24]: 10.7%
